Screening results (PubChem BioAssay)
TCR CD3 inh: inhibitors of human TCR-CD3 interaction, primary screen, biochemical, fluorescence, TAMRA-labeled TCR probe | T-cell receptor (TCR) | inhibition, % at 9.4 µM | 360,000 tested, 0.37% active;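 further: recombinant mutant TCR 2C K166C tagged with TAMRA read by polarization; 0% = receptor in buffer alone and 100% = receptor with positive control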
DAGLB inh: DAGLB lipase inhibitors, primary screen, biochemical, fluorescence, HTS; Diacylglycerol lipase-beta (Homo sapiens), Q8NCG7; HEK293T DAGLB membrane lysate, EnzChek fluorogenic substrate; inhibition, % at 5.17 µM; 340,000 tested, 0.059% active; AID 504411, 2011; in the data active means inhibition above about 34%;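 further: 0% = enzyme with vehicle and 100% = wells lacking enzyme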
Target sequence (Q8NCG7 whole entry, looked up): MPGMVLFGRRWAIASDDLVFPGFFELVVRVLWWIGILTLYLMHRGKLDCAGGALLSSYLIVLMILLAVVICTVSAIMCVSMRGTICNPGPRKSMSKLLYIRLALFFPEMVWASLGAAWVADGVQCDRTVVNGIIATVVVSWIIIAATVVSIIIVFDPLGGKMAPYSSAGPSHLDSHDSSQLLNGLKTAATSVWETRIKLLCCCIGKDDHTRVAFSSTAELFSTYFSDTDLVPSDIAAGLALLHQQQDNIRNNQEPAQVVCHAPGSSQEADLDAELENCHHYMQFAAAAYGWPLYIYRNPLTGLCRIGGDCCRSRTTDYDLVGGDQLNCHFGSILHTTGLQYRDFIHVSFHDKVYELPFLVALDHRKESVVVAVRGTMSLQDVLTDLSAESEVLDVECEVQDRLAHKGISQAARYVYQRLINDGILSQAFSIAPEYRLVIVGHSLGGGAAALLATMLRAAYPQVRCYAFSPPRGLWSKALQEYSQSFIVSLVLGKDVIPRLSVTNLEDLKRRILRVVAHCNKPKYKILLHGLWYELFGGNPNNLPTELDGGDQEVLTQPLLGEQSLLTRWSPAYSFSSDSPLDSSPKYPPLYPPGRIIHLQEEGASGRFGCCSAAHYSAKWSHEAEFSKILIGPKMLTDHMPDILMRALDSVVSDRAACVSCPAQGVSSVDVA
SIAE primary: human SIAE inhibitors, primary screen, biochemical, fluorescence polarization, FP-Rh probe, 1536-well HTS. SIAE FP-Rh probe binding. inhibition, % at 9.66 µM. 370,000 tested, 0.69% active;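 active means inhibition above a cutoff: mean of compounds within the control limits plus 3 SD of those, cut at about 17% in these data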;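 further: 0% = plate median of compound wells and 100% = probe without SIAE protein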
ABHD4 inh: ABHD4 inhibitors, primary screen, biochemical, fluorescence polarization, mouse. (Lyso)-N-acylphosphatidylethanolamine lipase (Mus musculus), Q8VD66. purified mABHD4, FP-Rh probe fluorescence polarization. inhibition, % at 8.92 µM. 370,000 tested, 0.54% active. AID 720543, 2013;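 active means inhibition exceeding the mean over every tested compound plus 3 SD, cut at about 30% in these data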;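 further: 0% = plate median of compound wells and 100% = S159A mutant with DMSO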
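Test system: mABHD4 protein; Read-out basis: % inhibition; Incubation: 45 min + 60 min at 25 °C; Repeats: single replicate; Technique: fluorescence polarization with parallel and perpendicular emission, 525/598 nm; Compound: 8.92 µM, single dose; Benchmarks: full inhibition S159A mutant plus DMSO, zero as sample-well median.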
HTRA1 inhibitor: HTRA1 serine protease inhibitors, primary screen, biochemical, fluorescence polarization, HTS; Q92743; recombinant HTRA1, FP-rhodamine activity-based probe; inhibition, % at 5.96 µM; 340,000 tested, 0.5% active; AID 504803, 2011; in the data active means inhibition above about 36%;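 further: 0% = enzyme with DMSO and 100% = wells lacking enzyme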
HTRA1 inh conf: HTRA1 protease inhibitors, retest, confirmation, biochemical, fluorescence polarization. 1,600 tested, 66% active. inhibition, % at 5.96 µM. shares compounds with HTRA1 inhibitor. recombinant HTRA1, FP-rhodamine activity-based probe;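 active means mean inhibition over three repeats above a set limit taken from the earlier primary screen, cut at about 37% in these data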;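 further: 0% = HTRA1 with DMSO and 100% = wells lacking HTRA1; inhibitors block probe binding so polarization drops and inhibition rises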
BSA probe FL: compounds interfering with TAMRA-BSA probe, counter-screen for TCR-CD3 interaction inhibitor project, biochemical, fluorescence, TAMRA-labeled BSA | shares compounds with TCR CD3 inh | TAMRA-labeled BSA probe fluorescence counterscreen | inhibition, % at 9.4 µM | 1,200 tested, 10% active | AID 652035, 2013; in the data active means inhibition above about 23%;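 further: 0% = buffer low control and 100% = reference high control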
TCR-CD3 inh conf: TCR-CD3 interaction inhibitors, retest, confirmation, biochemical, fluorescence, TAMRA-labeled TCR probe | inhibition, % at 9.4 µM | TAMRA-labeled TCR probe fluorescence binding assay | 1,200 tested, 48% active | shares compounds with TCR CD3 inh
mABHD4 conf: ABHD4 inhibitors, retest, confirmation, biochemical, fluorescence polarization, mouse | shares compounds with ABHD4 inh | purified mABHD4, FP-Rh probe fluorescence polarization | inhibition, % at 8.92 µM | 1,800 tested, 55% active | AID 720658, 2013;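 active means mean inhibition across replicates above the hit cutoff set in the primary screen, cut at about 30% in these data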;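 further: 0% = wild-type ABHD4 with DMSO and 100% = catalytically dead S159A mutant with DMSO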
SIAE inh conf: human SIAE inhibitors, retest, confirmation, biochemical, fluorescence polarization, FP-Rh probe, triplicate; shares compounds with SIAE primary; SIAE FP-Rh activity-based probe; inhibition, % at 9.66 µM; 2,300 tested, 13% active;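 active means mean inhibition of the replicates above the hit cutoff set in the primary screen, cut at about 17% in these data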;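 further: 0% = SIAE with DMSO and probe and 100% = probe without SIAE; inhibitors lower polarization as more probe stays unbound to SIAE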
* hit, by the source's call; x = not tested or not shown. Most compounds without a hit are left out; they make up all but 1.6% or so of the library. Unless noted, no stated cut-off is given here; in the data, active means inhibition above about 19%; inactive means the rest.

SMILES | TCR CD3 inh | DAGLB inh | SIAE primary | ABHD4 inh | HTRA1 inhibitor | HTRA1 inh conf | BSA probe FL | TCR-CD3 inh conf | mABHD4 conf | SIAE inh conf
C/C(CC(=O)N1CCCC1)=N\NC(=O)c1cc2ccccc2cc1O | 6.0 | 3.2 | 17.1* | 36.2* | 47.6* | 30.7 | x | x | 26.7 | -1.4
CC(C)(C)OC(=O)N1CCC2CCN(S(C)(=O)=O)CC21 (stereo not drawn) | -4.4 | x | -1.5 | 6.8 | x | x | x | x | x | x
COC(=O)C1CN(Cc2ccc(Cl)cc2)CCS(=O)(=O)N1Cc1cn(Cc2ccccc2)nn1 (stereo not drawn) | x | x | 2.1 | 2.5 | x | x | x | x | x | x
CCC(=O)NC(c1ccc(OC)c(OC)c1)c1cc(Cl)c2cccnc2c1O (stereo not drawn) | -0.7 | 9.8 | 26.0* | 7.0 | 52.1* | 80.7* | x | x | x | 10.7
O=C(N/N=C/c1ccc(O)c(O)c1)c1cc(-c2ccccc2)nc2ccccc12 | 11.0 | 10.2 | 19.5* | 21.7 | 62.6* | 75.7* | x | x | x | -12.6
COC(=O)[C@]12C[C@H](CC(=O)NCc3cccs3)C(=O)N(Cc3cccc4ccccc34)C1=C[C@H](C(C)C)O[C@@H]2C1CC1 | x | x | -2.5 | -13.1 | x | x | x | x | x | x
NS(=O)(=O)c1ccc(CNC(=O)CCS(=O)(=O)Cc2ccccc2)cc1 | -3.1 | 2.0 | 2.7 | 1.5 | 4.7 | x | x | x | x | x
OC1CCC2CN3CCc4c([nH]c5ccccc45)C3CC2C1 (stereo not drawn) | -0.5 | x | 3.9 | 8.5 | x | x | x | x | x | x
COc1ccc(C=C(C#N)C(=O)c2ccccc2)cc1 | -6.8 | x | -5.4 | -56.9 | x | x | x | x | x | x
O=C(COc1ccc2ccccc2c1)Nc1cccc(C(=O)Nc2ccccc2C(=O)O)c1 | 8.6 | 11.0 | -89.3 | -148.9 | -116.5 | x | x | x | x | x
Oc1ccc(NCc2ccccc2OCc2ccccc2)cc1 | 26.4* | 1.2 | 39.5* | 80.8* | 49.3* | 25.1 | 0.4 | -1.0 | 27.4 | 5.3
Oc1c(Cl)cc(Cl)c2c1NCCC2 | 5.1 | 10.8 | 14.4 | 38.0* | 51.5* | 30.1 | x | x | 37.4* | x
Oc1ccc(-c2nc(-c3ccc(O)c(O)c3)cs2)cc1 | -2.7 | 1.2 | 10.8 | 33.3* | 55.1* | 55.0* | x | x | 32.1* | x
CN(C1=C(N2CCCCC2)C(=O)c2ccccc2C1=O)c1ccccc1 | -10.2 | 37.9* | 19.7* | 38.5* | 65.6* | 74.7* | x | x | 69.0* | 14.1
O=C(CCc1ccccc1)N[C@H]1[C@H](OC(=O)c2ccco2)CCC[C@]12C(=O)N(Cc1ccccc1)c1ccccc12 | x | x | 3.5 | 0.7 | x | x | x | x | x | x
CCOC(=O)N1CCN(C(=O)C[C@H]2C[C@@]3(C(=O)OC)C(=C[C@H](COCc4ccccc4)O[C@@H]3C)N(Cc3ccc4c(c3)OCO4)C2=O)CC1 | 2.8 | x | 1.2 | 1.5 | x | x | x | x | x | x
COc1cc(NC(=O)c2cccs2)c(OC)cc1NC(=O)c1cccs1 | x | -4.1 | x | x | -0.2 | x | x | x | x | x
O=[N+]([O-])c1cc2oc3c(c2c(C=NCc2ccccc2)c1O)CCCC3 | 2.1 | 28.6 | 27.5* | 30.6* | 42.5* | 54.2* | x | x | 31.4* | -9.8
Cc1ccc(NC(=S)Nc2cc(C(=O)O)ccc2N2CC3CC(C2)c2cccc(=O)n2C3)cc1C (stereo not drawn) | 2.0 | -5.3 | 9.2 | 7.1 | 0.2 | x | x | x | x | x
O=C(N/N=C/c1ccc(O)c(O)c1)c1ccc(CSc2cccc3cccnc23)cc1 | 16.1 | 4.0 | 41.5* | 22.9 | 56.8* | 85.0* | x | x | x | 15.5
Nc1[nH]c(C(=O)c2ccc(Cl)cc2)c(-c2ccc(Br)cc2)c1C(=O)c1c[nH]c2ccc(F)cc12 | -2.4 | x | -8.6 | -9.9 | x | x | x | x | x | x
N#C/C(=C\c1ccc(O)c(O)c1)C(=O)Nc1cccc2ncccc12 | 72.1* | 8.0 | 29.1* | 27.9 | 52.0* | 39.3* | -21.2 | 60.1* | x | 0.0
Cc1ccc(C(C)C)c(OCc2ccc(C(=O)N/N=C/c3cccc(O)c3O)cc2)c1 | 18.4 | 9.5 | 27.9* | 12.2 | 83.4* | 78.4* | x | x | x | -0.5
COC(=O)[C@]12C[C@H](CC(=O)NCC34CC5CC(CC(C5)C3)C4)C(=O)N(Cc3ccc4c(c3)OCO4)C1=C[C@H](C(C)(C)C)O[C@@H]2C | -5.4 | x | 2.3 | -4.2 | x | x | x | x | x | x
C=CCCC(=O)N1C[C@H]2CCN(C)[C@H]2C[C@H]1c1ccccc1Br | 8.0 | x | -8.4 | 3.8 | x | x | x | x | x | x
SMILES | TCR CD3 inh | DAGLB inh | SIAE primary | ABHD4 inh | HTRA1 inhibitor | HTRA1 inh conf | BSA probe FL | TCR-CD3 inh conf | mABHD4 conf | SIAE inh conf
Cc1ccc2[nH]c(C)c(/C=N/Nc3nc4ccccc4s3)c2c1 | 3.2 | 5.7 | 40.6* | 31.3* | 49.4* | 53.2* | x | x | 43.4* | 16.6
O=C(NN=C/C=C/c1ccco1)c1cc(-c2ccc(Cl)cc2)n[nH]1 | x | x | -25.3 | -42.4 | x | x | x | x | x | x
O=C(Nc1ccc(O)cc1)C1CC=CCC1 (stereo not drawn) | 17.6 | 2.7 | 22.7* | 25.8 | 47.7* | 42.0* | x | x | x | 14.7
CCCCn1c(N)c(N(CCC(C)C)C(=O)C(C)N2C(=O)c3ccccc3C2=O)c(=O)[nH]c1=O (stereo not drawn) | 9.7 | -0.3 | -2.0 | 1.0 | -9.2 | x | x | x | x | x
Cc1ccc(C)c2c1c1ccccc1n2C | 3.1 | -5.7 | -0.1 | -6.3 | -0.5 | x | x | x | x | x
O=C(O)[C@@H]1[C@H]2C[C@H]3c4[nH]c5ccccc5c4CCN3C[C@@H]2CC[C@@H]1O | 45.6* | 0.6 | 24.4* | 39.2* | 45.5* | 7.2 | 7.9 | 5.3 | 31.7* | 15.0
O=c1c(O)cccc2cc(O)c(O)c(O)c12 | 93.1* | 3.6 | 24.1* | 54.6* | 58.0* | 60.0* | -4.5 | 80.9* | 52.1* | 18.5*
COc1ccc2nc(-c3ccco3)c(-c3ccco3)nc2c1 | 31.1* | 6.5 | 22.8* | 57.0* | 51.9* | 32.7 | -9.4 | 31.4* | 28.6 | 4.1
CCCn1cc(SCC(=O)NCc2ccco2)c2ccccc21 | 1.4 | -0.4 | 1.4 | -6.7 | 9.2 | x | x | x | x | x
COC(=O)c1c(C(=O)OC)c2cccc3cc(-c4ccccc4)c4ccc1c4n32 | 9.5 | 4.8 | 8.2 | 35.9* | 38.6* | 57.6* | x | x | 34.7* | x
CC1=CC(C)(C)N2C(=O)C(=Nc3ccc(O)cc3)c3cccc1c32 | 42.4* | 11.4 | 21.6* | 59.7* | 53.2* | 9.7 | 4.8 | 1.2 | 28.0 | 6.7
